# Sampled rows, rich in hits. Any-hit rate of the full collection: about 2%.
# FGF22 binding: shifts melting point of recombinant human FGF22; Q9HCT0; 340,000 compounds, 1.5% hits; activity (Tm shift, normalised), % at 9.99 µM; AID 651658; recombinant FGF22 thermal shift, SYPRO orange fluorescence; percent of sucrose octasulfate shift, DMSO zero;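 active = mean Tm shift, scaled 0 neutral to 100 positive control, at about 1.3% or above, every replicate too, limit read from the data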
# Target sequence (Q9HCT0 whole entry, looked up): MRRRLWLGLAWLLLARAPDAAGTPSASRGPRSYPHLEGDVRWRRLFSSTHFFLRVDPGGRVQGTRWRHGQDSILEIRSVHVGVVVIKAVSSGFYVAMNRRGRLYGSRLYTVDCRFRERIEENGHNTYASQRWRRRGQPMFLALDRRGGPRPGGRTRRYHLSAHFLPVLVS
# VLA-4 inh: inhibition in a human VLA-4 binding assay. AID 2557. VLA-4 expressing cells, ligand binding flow cytometry. P13612. inhibition, % (about 7 µM as worked out from the volumes in the protocol). 330,000 compounds, 0.2% hits; in the data active = inhibition above about 50%
# ABCB6 inh 2: human ABCB6 transporter inhibition | Q9NP58 | K562-ABCB6 porphyrin accumulation, flow cytometry, 1 h; stronger effect = lower value | fluorescence ratio to DMSO, % at 10 µM | 360,000 compounds, 0.19% hits | AID 602162;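 active = fluorescence ratio to DMSO below 75%, the collection mean minus 3 SD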;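 note: signal is porphyrin accumulated inside mitochondria; 100% equals median channel fluorescence of DMSO control wells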
# MT1-MMP act inh: inhibitors of human MT1-MMP activation. 360,000 compounds, 0.061% hits. AID 651647. HT1080 RFP-PRO-GFP cells, GFP/RFP ratio fluorescence, overnight; percent of plate control window, DMSO zero. GFP/RFP ratio change, % at 20 µM;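 active = GFP/RFP ratio change of at least 30% with cell ATP level not reduced by more than half and red fluorescence within 50% of control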
#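 Material – HT1080 RFP-PRO-GFP cells · Control set – DMSO wells and RFP-L50D-GFP cells · Incubation – overnight cell settling, then overnight compound exposure, 37 °C, 5% CO2 · Compound dosing – single-point 20 µM compound, 1% DMSO · Read-out – GFP/RFP fluorescence ratio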
# Exocytosis inh: blocks lytic granule exocytosis; TALL-104 LAMP-1 surface exposure, flow cytometry; cells stimulated with thapsigargin and PMA; inhibition, % at 10 µM; 360,000 compounds, 0.66% hits; AID 651702;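 active = inhibition above about 55%, limit read from the data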
# DAGLB inh: blocks human DAGLB lipase activity. Q8NCG7. HEK293T DAGLB membrane lysate, EnzChek fluorogenic substrate. inhibition, % at 5.17 µM. 340,000 compounds, 0.059% hits; in the data active = inhibition above about 34%;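 note: 0% = enzyme with vehicle and 100% = wells lacking enzyme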
# * = called active by the depositor; · = no result given; ! = a repeat was not active.
SMILES,FGF22 binding,VLA-4 inh,ABCB6 inh 2,MT1-MMP act inh,Exocytosis inh,DAGLB inh
CCN1CCN(C(=S)c2ccc(Cl)cc2)CC1,·,26,99,-2,-3,2
Cc1ccc2nc(-c3ccc4c(c3)OCCO4)cn2c1,0,-5,101,3,18,0
O=C(NC1CCN(Cc2ccccc2)CC1)c1ccccc1Cl,0,0,101,2,2,0
CC(C)c1ccc(NC(=O)c2snc3ccc(Cl)cc23)cc1,44*,18,95,-4,6,-18
O=C(CSc1ncnc2sccc12)Nc1ccccc1,43*,1,99,-7,-9,-1
C[C@H]1CCCCO[C@@H](CN(C)Cc2ccncc2)[C@@H](C)CN([C@@H](C)CO)C(=O)c2cc(NS(C)(=O)=O)ccc2O1,0,·,·,·,·,·
C[C@@H]1CCCCO[C@@H](CN(C)C(=O)Nc2ccc3c(c2)OCO3)[C@H](C)CN([C@@H](C)CO)C(=O)c2cc(NC(=O)Nc3cccc4ccccc34)ccc2O1,0,·,·,·,·,·
COc1ccc(C(=O)C[n+]2cc(-c3ccc(OC)cc3)n3c2CCCC3)cc1,43*!,6,93,-6,-2,1
CC(Sc1nc2ccccc2c(=O)n1CC1CCCO1)C(=O)N(C)Cc1ccccc1 (centres undefined),·,-20,98,-1,-6,-1
Clc1ccc2c(N/N=C/c3ccccc3Br)ccnc2c1,0,13,94,-6,92*,-3
COC(C(=O)N/N=C(\C)c1ccc(C)cc1)c1ccccc1 (centres undefined),0,1,97,2,-2,-2
O=C(OCC1OC(n2cc(Br)c(=O)[nH]c2=O)C(Br)C1O)c1ccccc1 (centres undefined),1,0,103,-1,-8,-3
COc1ccc([Si](C)(C)[C@H]2[C@H](CCO)O[C@@]3(C(=O)N(Cc4cccc(NC(=O)[C@H](C)O)c4)c4ccccc43)[C@@H]2C)cc1,2.9*,·,·,·,·,·
O=c1c(CN2CCN(c3ccccn3)CC2)coc2ccccc12,44*,7,102,0,-2,-2
COc1ccc(-c2nc(C(=O)NCCCN3CCOCC3)cc3c2[nH]c2ccccc23)cc1OC,0,3,98,24,12,-2
Cc1ccc(S(=O)(=O)Nc2ccc3c(c2)CC(=O)N([C@@H](C)CO)C[C@@H](C)[C@H](CN(C)S(C)(=O)=O)O3)cc1,-1,·,·,·,·,·
C[C@H](CO)N1C[C@H](C)[C@@H](CN(C)Cc2ccc(Cl)c(Cl)c2)Oc2ccc(NC(=O)Nc3ccccc3)cc2CC1=O,0,·,·,·,·,·
Cc1ccc(C(=O)OCC(=O)NCc2ccco2)s1,44*,18,101,-3,-3,0
CCN1[C@@H]2c3ccc(C4=CCCCC4)c(=O)n3C[C@H]1[C@H](CO)[C@H]2C(=O)NCCOC,0,·,·,·,·,·
O=C(c1ccco1)N1CCCC(c2nc3c(nnn3Cc3ccccc3)c(=O)[nH]2)C1 (centres undefined),0,46,99,0,5,3
Cc1ccc2c(c1)C1(OCCO1)C(=O)N2,·,-3,122,-6,-2,-1
CC(=Cc1ccccc1)C=C1SC(=S)N(CCCC(=O)Nc2ccc(C(=O)O)c(O)c2)C1=O,2.6*,·,103,1,3,·
CC(C)(C)c1nnc2sc(SCC(=O)c3ccccc3)nn2c1=O,·,5,99,6,-1,-3
Clc1ccccc1-c1nnc(CNC2CC2)o1,44*,2,97,-2,-3,1
O=C(NC(CC1CCCCC1)C(=O)O)c1ccccc1 (centres undefined),44*,3,104,-2,7,-8
NC(=O)COC(=O)/C=C/c1cccc(Br)c1,43*,-1,97,1,2,-1
O=c1c2c(-c3ccccc3)csc2ncn1/N=C/c1ccc(O)c([N+](=O)[O-])c1,44*,-2,96,4,-2,-2
CO[C@H]1CC[C@H]2CCOc3c(C#N)cccc3C(=O)N(C)CCCC(=O)N(C)C[C@@H]1O2,0,·,·,·,·,·
CN(C)S(=O)(=O)c1cc(C(=O)NCc2ccccc2)c(Cl)cc1Cl,43*,-4,99,4,1,-3

# Screening data deposited in PubChem by several laboratories.
